Assay results as given in PMC2630402 (Journal of medicinal chemistry, 2008).
Read-outs that look alike come from different tables or passages of the source.

Columns and labels:
[1] = system: αvβ6-positive (DX3puroβ6) tumor; conditions: DX3puroβ6 xenograft, 1 hour after injection, n = 3/tracer; data for 1 taken from ref 8; cited from earlier work
[2] = system: αvβ6-positive (DX3puroβ6) tumor; assay: Biodistribution in mice bearing paired αvβ6-positive; assay type: in vivo, male athymic nude mice; conditions: for uptake in the αvβ6-positive tumor: DX3puroβ6 xenograft, 1 hour after injection; for uptake in the αvβ6-positive tumor / level of activity in the urine: n = 3/tracer; for level of activity in the urine: male athymic nude mice
How it was run: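 Test compounds were 18F-labeled αvβ6-targeting peptides carrying different prosthetic groups. Radioactivity in healthy tissues and in both tumors was measured 1 h after injection and expressed as % ID/g, the percent of injected radioactive dose per gram of tissue. There were 3 mice per tracer.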

## [^18F]FBA-A20FDMV2 [compound 1]
[1]
  uptake in the αvβ6-positive tumor: 0.66 ± 0.09 % ID/g

## [^18F]FC5-A20FDMV2 [compound 3]
[2]
  uptake in the αvβ6-positive tumor: 1.01±0.09 % ID/g
[2]; biodistribution, 1 h p.i., compared with 1 and 2
  levels of radioactivity in the kidneys and the liver: moderately increased
[2]; biodistribution, 1 h p.i.
  level of activity in the urine: 501 ± 332 % ID/g

## [^18F]FPA-A20FDMV2 [compound 2]
[2]
  uptake in the αvβ6-positive tumor: 1.18 ± 0.28 % ID/g
[2]; biodistribution, 1 h p.i.
  level of activity in the urine: 311 ± 133 % ID/g
